Columns and labels:
[1] = target: T1, Protein deacetylase HDAC6 (Homo sapiens, UniProt Q9UBN7); test: Inhibition of recombinant human HDAC6 using Boc-Lys(acetyl)-AMC as substrate incubated for 30 mins by fluorescence assay
T1 sequence (Q9UBN7 whole entry): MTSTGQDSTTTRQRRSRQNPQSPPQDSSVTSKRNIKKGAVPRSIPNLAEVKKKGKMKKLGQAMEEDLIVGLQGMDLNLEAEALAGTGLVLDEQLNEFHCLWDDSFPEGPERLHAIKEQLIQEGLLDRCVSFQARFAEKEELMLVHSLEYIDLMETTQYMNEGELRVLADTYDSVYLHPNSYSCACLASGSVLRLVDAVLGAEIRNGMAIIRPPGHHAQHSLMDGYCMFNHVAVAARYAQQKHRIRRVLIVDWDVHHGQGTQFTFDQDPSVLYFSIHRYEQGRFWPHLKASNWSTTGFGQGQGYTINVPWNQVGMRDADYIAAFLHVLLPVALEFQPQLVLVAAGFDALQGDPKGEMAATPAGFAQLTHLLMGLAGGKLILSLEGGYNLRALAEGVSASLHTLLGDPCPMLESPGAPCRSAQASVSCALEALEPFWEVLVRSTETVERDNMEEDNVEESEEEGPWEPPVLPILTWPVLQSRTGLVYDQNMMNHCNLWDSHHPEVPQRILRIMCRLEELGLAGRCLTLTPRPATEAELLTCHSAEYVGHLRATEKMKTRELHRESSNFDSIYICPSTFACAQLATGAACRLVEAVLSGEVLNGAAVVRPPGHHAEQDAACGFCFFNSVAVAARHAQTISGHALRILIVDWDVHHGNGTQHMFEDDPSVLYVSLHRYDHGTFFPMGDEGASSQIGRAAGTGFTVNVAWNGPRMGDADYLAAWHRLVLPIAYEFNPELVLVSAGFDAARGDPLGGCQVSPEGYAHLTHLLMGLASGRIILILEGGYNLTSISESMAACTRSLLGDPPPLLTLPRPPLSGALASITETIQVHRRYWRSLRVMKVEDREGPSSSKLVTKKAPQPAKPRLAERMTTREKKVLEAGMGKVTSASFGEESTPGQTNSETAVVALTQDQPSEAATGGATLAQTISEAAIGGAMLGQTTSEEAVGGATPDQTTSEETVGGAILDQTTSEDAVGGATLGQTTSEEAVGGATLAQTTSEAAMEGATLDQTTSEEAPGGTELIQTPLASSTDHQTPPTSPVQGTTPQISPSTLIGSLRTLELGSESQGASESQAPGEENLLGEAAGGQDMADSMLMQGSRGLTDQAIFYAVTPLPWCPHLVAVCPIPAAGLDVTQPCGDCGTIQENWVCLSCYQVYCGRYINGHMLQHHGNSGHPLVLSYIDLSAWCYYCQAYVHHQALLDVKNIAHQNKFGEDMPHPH
Procedure, shortened: (§1)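 Two-step fluorogenic assay with recombinant HDAC1, 2, 3 or 6. Deacetylation of Boc-Lys(acetyl)-AMC is followed by trypsin conversion of the deacetylated product to a fluorescent signal.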

[2] = target: T2, Histone deacetylase 8 (Homo sapiens) (UniProt Q9BY41); test: Inhibition of recombinant human N-terminal His6-SUMO-tagged C-terminal SII-tagged HDAC8 expressed in Escherichia coli (BL21) DE3 pLysS cells assessed as residual activity at 50 uM using BocLys(trifluoroacetyl)-AMC as substrate incubated for 30 mins by fluorescence assay relative to control
T2 sequence (whole entry): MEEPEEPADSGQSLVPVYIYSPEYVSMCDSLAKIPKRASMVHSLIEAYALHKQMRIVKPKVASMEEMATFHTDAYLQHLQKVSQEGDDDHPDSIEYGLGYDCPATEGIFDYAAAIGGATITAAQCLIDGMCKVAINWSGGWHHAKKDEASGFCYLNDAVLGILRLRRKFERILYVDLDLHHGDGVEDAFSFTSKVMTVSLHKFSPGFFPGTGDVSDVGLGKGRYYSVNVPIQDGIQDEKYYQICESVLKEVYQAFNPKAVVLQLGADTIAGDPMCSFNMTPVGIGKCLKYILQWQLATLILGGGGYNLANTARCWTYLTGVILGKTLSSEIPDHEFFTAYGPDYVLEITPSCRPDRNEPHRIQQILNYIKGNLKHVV
Procedure, shortened: (§2)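 Catalytic-domain HDAC4 (His6-SUMO/SII-tagged) and full-length codon-optimized human HDAC8 were expressed in E. coli BL21 DE3 pLysS from pET14b. Both were assayed in a two-step fluorogenic format with Boc-Lys(trifluoroacetyl)-AMC, followed by trypsin development. Compounds were screened first at 50 µM for residual activity.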

Histone deacetylase 2 = Histone deacetylase 2 (Homo sapiens, UniProt Q92769); test: Inhibition of recombinant human HDAC2 Boc-Lys(acetyl)-AMC as substrate incubated for 30 mins by fluorescence assay; procedure, shortened: as §1
[3] = Cytotoxicity against HUVEC cells assessed as reduction in cell viability after 96 hrs by MTT assay; details: human
Histone deacetylase 1 = Histone deacetylase 1 (Homo sapiens, UniProt Q13547); test: Inhibition of recombinant human C-terminal His6-FLAG-tagged HDAC1 (1 to end residues) expressed in sf9 insect cells using Boc-Lys(acetyl)-AMC as substrate incubated for 30 mins by fluorescence assay; procedure, shortened: as §1
Histone deacetylase 8 = target: T3, Histone deacetylase 8 (Homo sapiens, UniProt Q9BY41); test: Inhibition of recombinant human N-terminal His6-SUMO-tagged C-terminal SII-tagged HDAC8 expressed in Escherichia coli (BL21) DE3 pLysS cells using BocLys(trifluoroacetyl)-AMC as substrate incubated for 30 mins by fluorescence assay; procedure, shortened: as §2
T3 sequence (Q9BY41 whole entry): T2 sequence (whole entry)

Histone deacetylase 4 = Histone deacetylase 4 (Homo sapiens, UniProt P56524); test: Inhibition of recombinant human N-terminal His6-SUMO-tagged C-terminal SII-tagged HDAC4 expressed in Escherichia coli (BL21) DE3 pLysS cells using BocLys(trifluoroacetyl)-AMC as substrate incubated for 30 mins by fluorescence assay; procedure, shortened: as §2
Chain of Histone deacetylase 4 (P56524 whole entry): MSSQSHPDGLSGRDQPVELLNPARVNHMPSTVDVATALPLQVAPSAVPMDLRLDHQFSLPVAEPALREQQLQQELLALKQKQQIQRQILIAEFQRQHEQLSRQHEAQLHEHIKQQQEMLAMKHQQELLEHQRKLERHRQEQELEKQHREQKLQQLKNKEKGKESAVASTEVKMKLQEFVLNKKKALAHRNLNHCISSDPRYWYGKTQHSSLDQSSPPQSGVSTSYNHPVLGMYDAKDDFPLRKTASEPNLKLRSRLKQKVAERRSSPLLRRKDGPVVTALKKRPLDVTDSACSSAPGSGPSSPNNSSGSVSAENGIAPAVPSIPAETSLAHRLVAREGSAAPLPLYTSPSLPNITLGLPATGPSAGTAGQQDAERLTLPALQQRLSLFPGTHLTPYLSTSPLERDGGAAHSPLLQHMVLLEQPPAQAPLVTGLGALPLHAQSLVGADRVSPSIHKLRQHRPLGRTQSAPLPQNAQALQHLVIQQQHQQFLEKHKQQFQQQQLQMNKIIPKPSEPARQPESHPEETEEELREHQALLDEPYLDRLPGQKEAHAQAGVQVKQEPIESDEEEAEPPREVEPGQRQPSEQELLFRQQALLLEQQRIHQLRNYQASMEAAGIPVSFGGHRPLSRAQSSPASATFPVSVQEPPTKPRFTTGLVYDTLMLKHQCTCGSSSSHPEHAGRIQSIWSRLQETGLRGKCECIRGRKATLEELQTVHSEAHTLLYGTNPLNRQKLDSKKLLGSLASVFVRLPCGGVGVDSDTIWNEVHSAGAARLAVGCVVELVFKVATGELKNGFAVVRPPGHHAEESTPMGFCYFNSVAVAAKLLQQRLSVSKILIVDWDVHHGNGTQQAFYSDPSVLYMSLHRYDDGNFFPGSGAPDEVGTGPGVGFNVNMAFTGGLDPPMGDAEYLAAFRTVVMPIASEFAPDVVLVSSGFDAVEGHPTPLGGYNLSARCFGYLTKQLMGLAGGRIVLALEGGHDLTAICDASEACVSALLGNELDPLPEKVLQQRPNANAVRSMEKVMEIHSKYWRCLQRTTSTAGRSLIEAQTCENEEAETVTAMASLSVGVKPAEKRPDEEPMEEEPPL

Chain of Histone deacetylase 2 (Q92769 whole entry): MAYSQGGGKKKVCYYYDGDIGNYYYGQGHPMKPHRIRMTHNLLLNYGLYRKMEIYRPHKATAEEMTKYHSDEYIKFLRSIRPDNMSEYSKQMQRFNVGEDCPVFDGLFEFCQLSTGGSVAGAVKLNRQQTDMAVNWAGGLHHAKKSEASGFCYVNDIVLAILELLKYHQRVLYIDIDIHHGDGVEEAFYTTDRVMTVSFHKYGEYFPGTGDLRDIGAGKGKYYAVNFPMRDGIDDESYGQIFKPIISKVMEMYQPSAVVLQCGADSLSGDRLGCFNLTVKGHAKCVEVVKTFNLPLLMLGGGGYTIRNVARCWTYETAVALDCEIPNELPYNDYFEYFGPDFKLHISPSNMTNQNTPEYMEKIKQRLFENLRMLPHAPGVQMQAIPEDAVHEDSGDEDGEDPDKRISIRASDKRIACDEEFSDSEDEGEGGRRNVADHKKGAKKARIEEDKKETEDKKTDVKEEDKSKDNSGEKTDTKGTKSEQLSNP
Chain of Histone deacetylase 1 (Q13547 whole entry): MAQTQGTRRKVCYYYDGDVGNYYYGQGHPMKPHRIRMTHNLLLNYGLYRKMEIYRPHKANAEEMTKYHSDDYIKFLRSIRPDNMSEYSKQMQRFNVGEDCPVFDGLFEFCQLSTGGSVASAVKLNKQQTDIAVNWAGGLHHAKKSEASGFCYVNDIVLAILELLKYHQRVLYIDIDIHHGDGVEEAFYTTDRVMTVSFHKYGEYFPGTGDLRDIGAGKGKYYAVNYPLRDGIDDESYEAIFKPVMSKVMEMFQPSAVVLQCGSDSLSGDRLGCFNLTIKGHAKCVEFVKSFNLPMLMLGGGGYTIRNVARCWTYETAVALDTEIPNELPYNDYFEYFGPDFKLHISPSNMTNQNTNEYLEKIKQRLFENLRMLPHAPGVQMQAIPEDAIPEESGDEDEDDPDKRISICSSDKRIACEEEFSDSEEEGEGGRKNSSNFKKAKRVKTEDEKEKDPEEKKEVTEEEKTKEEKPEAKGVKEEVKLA

IC50 [1] [µM]	Activity [2] [%]	IC50 (Histone deacetylase 2) [µM]	IC50 (Histone deacetylase 1) [µM]	IC50 (Histone deacetylase 8) [µM]	IC50 (Histone deacetylase 4) [µM]	SMILES	IC50 at 96 h [3] [µM]
13	22	21	11	25	0.8	O=C1NC(=O)/C(=C\c2ccc(OCC(=O)N3N=C(c4ccc(F)cc4)CC3c3ccc(Cl)c(Cl)c3)cc2)S1 (stereo unspecified)	2
7.6	45	> 50	> 50	> 50	0.88	O=C1NC(=O)/C(=C\c2ccc(OCC(=O)N3N=C(c4ccc(F)cc4)CC3c3ccco3)cc2)S1 (stereo unspecified)	0.7
39	9.4	13	4.9	10	0.7	O=C1NC(=O)/C(=C\c2ccc(OCC(=O)N3N=C(c4ccccc4)CC3c3ccc(Cl)c(Cl)c3)cc2)S1 (stereo unspecified)	> 10
